Experimental findings from ChEMBL document CHEMBL4613315, “Design of First-in-Class Dual EZH2/HDAC Inhibitor: Biochemical Activity and Biological Evaluation in Cancer Cells” (ACS Med Chem Lett, 2020) are described below.

The target of test [1] is T1, Histone-lysine N-methyltransferase EZH2 (Homo sapiens, UniProt Q15910). Put plainly: Inhibition of human EZH2 using core histone as substrate incubated for 1 hr by fluorescence based assay.
Target sequence in this assay (Q15910 whole entry): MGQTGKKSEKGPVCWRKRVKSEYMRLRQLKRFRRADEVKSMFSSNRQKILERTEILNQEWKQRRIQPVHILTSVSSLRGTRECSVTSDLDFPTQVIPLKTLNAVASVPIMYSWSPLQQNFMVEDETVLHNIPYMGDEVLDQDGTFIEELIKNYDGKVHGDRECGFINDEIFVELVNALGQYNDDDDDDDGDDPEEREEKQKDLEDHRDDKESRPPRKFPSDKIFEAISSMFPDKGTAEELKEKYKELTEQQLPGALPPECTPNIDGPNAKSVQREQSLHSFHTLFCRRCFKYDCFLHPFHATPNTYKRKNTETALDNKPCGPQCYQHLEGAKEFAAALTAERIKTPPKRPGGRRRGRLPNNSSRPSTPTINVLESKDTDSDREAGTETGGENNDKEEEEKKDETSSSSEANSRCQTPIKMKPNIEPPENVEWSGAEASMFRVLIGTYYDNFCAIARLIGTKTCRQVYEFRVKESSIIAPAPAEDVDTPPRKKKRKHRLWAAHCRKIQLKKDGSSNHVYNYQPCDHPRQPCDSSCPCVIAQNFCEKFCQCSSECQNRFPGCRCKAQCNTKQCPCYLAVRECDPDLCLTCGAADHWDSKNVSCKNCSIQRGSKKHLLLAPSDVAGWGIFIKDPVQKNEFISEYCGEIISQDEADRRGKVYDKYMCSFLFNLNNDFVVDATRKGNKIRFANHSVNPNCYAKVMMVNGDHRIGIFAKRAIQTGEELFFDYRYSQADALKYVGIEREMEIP
Test [2] has as its target Histone deacetylase (Homo sapiens) (UniProt Q13547+O15379+Q9UBN7+Q92769+Q9UQL6+Q8WUI4+Q9BY41+Q96DB2+P56524+Q9UKV0+Q969S8). The experiment in a line: Inhibition of HDAC in human U937 cells assessed as Ac-H3 level at 50 uM in presence of vorinostat incubated for 96 hrs by Western blot analysis (reference value: 1). The format is cell-based. Particulars: U-937. An outline of the steps:
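U937 leukemia cells given EZH2 inhibitor 50 μM together with HDAC inhibitor 0.5 μM; Western blot at 96 and 120 h for H3K27me3 or acetyl-H3, actin as loading control; densitometry normalized to loading control then to DMSO vehicle.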
For orientation: In western blotting, separated proteins are transferred to a membrane and probed.

Test [3] addresses T1, Histone-lysine N-methyltransferase EZH2. Put plainly: Inhibition of EZH2 in human U937 cells assessed as H3K27me3 level at 50 uM incubated for 120 hrs by Western blot analysis. As to conditions: U-937. The format is cell-based.
Target sequence in this assay (Q15910 whole entry, looked up): as the sequence (Q15910 whole entry) above
For test [4] the target is unchanged. Put plainly: Inhibition of EZH2 in human U937 cells assessed as H3K27me3 level at 50 uM incubated for 96 hrs by Western blot analysis. It is filed as cell-based. As to conditions: U-937.
Target sequence in this assay (Q15910 whole entry, looked up): as the sequence (Q15910 whole entry) above
For test [5], the system named is U-937. Put plainly: Induction of apoptosis in human U937 cells assessed as viable cells at 25 uM incubated for 72 hrs by annexin V-FITC staining based flow cytometry (reference value: 95.4 %). The format is functional. As to conditions: U-937, 72 h, read-out: Activity. A general note: Flow cytometry measures light scatter and fluorescence of single cells or particles in a stream.

A short description of test [6]: Cell cycle arrest in human RH4 cells assessed as S accumulation at 28 uM incubated for 72 hrs by propidium iodide staining based flow cytometry (reference value: 29.9 %). It is filed as functional.
Test [7] deals with T2, Protein deacetylase HDAC6 (Homo sapiens, UniProt Q9UBN7).
T2 sequence (Q9UBN7 whole entry): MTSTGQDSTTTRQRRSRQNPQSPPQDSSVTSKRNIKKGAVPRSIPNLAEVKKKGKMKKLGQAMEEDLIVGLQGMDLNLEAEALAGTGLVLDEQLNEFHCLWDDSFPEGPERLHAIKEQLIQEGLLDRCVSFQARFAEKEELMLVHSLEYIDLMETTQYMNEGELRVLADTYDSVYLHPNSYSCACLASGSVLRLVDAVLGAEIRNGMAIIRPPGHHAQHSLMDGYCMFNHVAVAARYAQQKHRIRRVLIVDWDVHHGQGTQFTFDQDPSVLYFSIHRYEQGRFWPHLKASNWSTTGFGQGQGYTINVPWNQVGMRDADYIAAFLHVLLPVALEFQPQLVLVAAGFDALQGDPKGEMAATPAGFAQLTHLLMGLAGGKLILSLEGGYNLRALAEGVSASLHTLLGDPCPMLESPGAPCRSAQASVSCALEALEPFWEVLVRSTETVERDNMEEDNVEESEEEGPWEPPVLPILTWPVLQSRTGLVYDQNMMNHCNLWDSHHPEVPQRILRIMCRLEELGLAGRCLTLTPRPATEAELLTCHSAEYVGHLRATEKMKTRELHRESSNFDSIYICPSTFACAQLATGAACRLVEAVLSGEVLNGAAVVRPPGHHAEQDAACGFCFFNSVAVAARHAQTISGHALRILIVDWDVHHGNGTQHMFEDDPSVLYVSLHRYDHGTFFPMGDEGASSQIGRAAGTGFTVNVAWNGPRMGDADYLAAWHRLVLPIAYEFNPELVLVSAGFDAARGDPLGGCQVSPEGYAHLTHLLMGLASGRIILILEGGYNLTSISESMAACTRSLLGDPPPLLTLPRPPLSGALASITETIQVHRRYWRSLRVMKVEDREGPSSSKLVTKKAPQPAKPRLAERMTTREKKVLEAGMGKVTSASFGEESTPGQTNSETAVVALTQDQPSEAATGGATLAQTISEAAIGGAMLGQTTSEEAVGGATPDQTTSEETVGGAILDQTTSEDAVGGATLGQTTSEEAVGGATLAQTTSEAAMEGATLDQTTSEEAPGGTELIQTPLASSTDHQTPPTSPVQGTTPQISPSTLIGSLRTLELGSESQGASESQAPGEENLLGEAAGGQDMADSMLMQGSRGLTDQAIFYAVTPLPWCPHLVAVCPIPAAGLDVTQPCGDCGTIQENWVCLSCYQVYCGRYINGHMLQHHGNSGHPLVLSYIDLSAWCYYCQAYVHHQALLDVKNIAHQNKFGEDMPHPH
Put plainly: Inhibition of human recombinant HDAC6 using AMC-K(Ac)GL as substrate by fluorescence based assay.

Test [8] has as its system U-937. The experiment in a line: Induction of apoptosis in human U937 cells assessed as viable cells at 10 uM incubated for 72 hrs by annexin V-FITC staining based flow cytometry (reference value: 95.4 %). Particulars: U-937, 72 h, read-out: Activity. The format is functional.
Test [9] can be described thus: Induction of apoptosis in human RH4 cells assessed as necrotic cells at 14 uM incubated for 72 hrs by annexin V-FITC staining based flow cytometry (reference value: 0.4 %). It is filed as functional.
A short description of test [10]: Cell cycle arrest in human RH4 cells assessed as subG1 accumulation at 28 uM incubated for 72 hrs by propidium iodide staining based flow cytometry (reference value: 1.9 %). It is filed as functional.
The nature of test [11]: Cytotoxicity against human RH4 cells assessed as reduction in cell viability at 20 uM incubated for 96 hrs by CellTiter-Glo Luminescent cell viability assay relative to control. The format is functional. As to conditions: Rh4, 96 h. The essentials: (§1)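 Viability of U937 (5–25 μM) and RH4 (5–35 μM) cells after 48, 72 and 96 h of treatment at increasing concentrations.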
Background: Cellular ATP, detected with luciferase, serves as a proxy for viable cell number.

Test [12] relates to U-937. The experiment in a line: Induction of differentiation of human U937 cells assessed as increase in CD11b level at 10 uM incubated for 72 hrs by flow cytometry analysis. The format is functional. An outline of the steps: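 U937 cells were treated for 72 h at 10 and 25 μM, and surface CD11b expression was measured as a differentiation marker.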
Test [13] has as its system U-937. Put plainly: Cytotoxicity against human U937 cells assessed as reduction in cell viability at 10 uM incubated for 96 hrs by CellTiter-Glo Luminescent cell viability assay relative to control. It is filed as functional. As to conditions: U-937, 96 h. An outline of the steps: as §1
Test [14] deals with Histone deacetylase 3 (Homo sapiens, UniProt O15379). Put plainly: Inhibition of human recombinant HDAC3 using AMC-K(Ac)GL as substrate by fluorescence based assay.
Histone deacetylase 3, sequence (O15379 whole entry): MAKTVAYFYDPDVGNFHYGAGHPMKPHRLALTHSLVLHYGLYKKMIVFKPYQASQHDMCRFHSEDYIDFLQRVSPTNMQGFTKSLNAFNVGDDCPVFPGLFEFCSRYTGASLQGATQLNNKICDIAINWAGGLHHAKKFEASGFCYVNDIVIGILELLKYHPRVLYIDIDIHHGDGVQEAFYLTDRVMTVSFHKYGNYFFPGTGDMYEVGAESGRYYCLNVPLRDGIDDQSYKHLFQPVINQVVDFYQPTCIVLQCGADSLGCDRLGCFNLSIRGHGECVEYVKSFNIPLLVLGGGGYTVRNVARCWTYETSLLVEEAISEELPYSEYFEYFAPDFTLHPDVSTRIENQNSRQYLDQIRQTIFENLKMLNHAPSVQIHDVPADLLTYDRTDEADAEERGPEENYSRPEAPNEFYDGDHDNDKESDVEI
Test [15] deals with U-937. The experiment in a line: Cytotoxicity against human U937 cells assessed as reduction in cell viability at 25 uM incubated for 96 hrs by CellTiter-Glo Luminescent cell viability assay relative to control. The format is functional. As to conditions: U-937, 96 h. The essentials: as §1
The test system of test [16] is SK-N-SH. Put plainly: Cytotoxicity against human SK-N-SH cells assessed as reduction in cell viability incubated for 72 hrs by CellTiter-Glo Luminescent cell viability assay. The format is functional, cell-based. An outline of the steps: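 Antiproliferative IC50 after 72 h of treatment. Values are means of three independent experiments, each measured in triplicate, ± SD.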

Test [17] is described as follows: Induction of apoptosis in human RH4 cells assessed as viable cells at 28 uM incubated for 72 hrs by annexin V-FITC staining based flow cytometry (reference value: 86.6 %). The format is functional. Particulars: Rh4, 72 h, read-out: Activity.

By IC50 is commonly meant the point on the concentration scale where inhibition reaches its midpoint. As a reminder, the inhibition is the change of the read-out against control, counted positive when it falls.

`Cc1cc(C)c(CNC(=O)c2cc(C)n(-c3ccccc3)c2C)c(=O)[nH]1` yielded an IC50 in test [1] of 5.78 µM. The figures for the fold change (FC) in [2], in [3] and in test [4] were 2.1, 0.7 and 0.9, respectively.
As for `Cc1cc(C)c(CNC(=O)c2cc(C)n(-c3cccc(NC(=O)CCCCCCC(=O)NO)c3)c2C)c(=O)[nH]1`, the viability at 25 µM in [5] was 75%. Further, the IC50 is 7.37 µM in test [1], 0.005 µM in [7], 0.45 µM in test [14] and 25 µM in test [16]. The values for the Activity in test [6], in [9] and in test [10] were 19.8%, 0.4% and 28.1%, respectively. The viability at 10 µM in test [8] was found to be 95%. Moreover, the inhibition at 20 µM in [11] is over 60%. The “fold change (FC)” value in [12] was 2. For the same compound, the inhibition at 10 µM in test [13] was 60%. The inhibition at 25 µM in [15] amounted to 90%. Also, the viability at 28 µM in test [17] came to 68.7%.
